{"source": "paper PMC11025564", "about": "(The journal of physical chemistry. B, 2018)", "tested_on": "integrin αIIbβ3 TM complex", "format": "binding, Human", "settings": "ITC, 28 °C, same bicelles", "method_in_brief": "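β3 TM peptide (10 μM in cell) titrated with αIIb TM peptide in 10 s injections until saturation. Medium: 43 mM DHPC, 17 mM POPC, 25 mM sodium phosphate, pH 7.4, with 9 mM free DHPC. Heats of dilution of both peptides were subtracted. ΔH° and mole-fraction K_XY were fitted with 1:1 stoichiometry fixed. Peptide amounts were set by UV absorbance.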"}
{"substance": "αIIb + β3: Human integrin αIIb(A958-P998) and β3(P685-F727) TM peptides incorporating β3(C687S), recombinantly produced; wild-type pair", "values": [{"measurement": "ΔG°", "setting": "ΔG° = −RT ln KXY", "value": "-4.84 ± 0.01", "unit": "kcal/mol"}, {"measurement": "TΔS°", "setting": "ΔS° = (ΔH° − ΔG°)/T", "value": "-11.1 ± 0.1", "unit": "kcal/mol"}]}
